Measurements from PMC6645658 (ACS Omega, 2017).

Assay: In vivo rat BBB penetration
In short: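 Rats were dosed iv, and plasma and brain tissue were sampled at 0.25 h after dosing. Plasma concentration is in ng/mL and brain concentration in ng/g. Kp-unbound was derived using the unbound fractions measured in rat plasma and rat brain tissue, and was used to judge blood-brain barrier penetration.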

COc1ccsc1CNCC[C@@]1(c2ccccn2)CCOC2(CCCC2)C1 [TRV130, [(3-methoxythiophen-2-yl)methyl]({2-[(9R)-9-(pyridine-2yl)-6-oxaspiro-[4,5]decan-9-yl]ethyl})amine]
concentration at 0.25 h (brain, iv): 315 ng/g | Kp at 0.25 h (brain/plasma, intravenous): 0.936
